Drawing on ChEMBL document CHEMBL1932942, “Antioxidant properties of 4-quinolones and structurally related flavones” (Bioorg Med Chem, 2012), this text covers Activity and Ratio for ten compounds.

Activity calls are given as the source filed them. The calls are words filed in the database; no cut-off is given here.

Experiment [1] deals with Brain. The experiment can be described thus: Antioxidant activity against toxin solution-induced lipid peroxidation in Sprague-Dawley rat brain homogenates assessed as free MDA levels per mg of tissue at 1 by TBARS assay. The class given is functional, tissue-based. In outline: (§1)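 Adult Sprague Dawley rat brains (200–250 g) homogenised 10% (w/v) in PBS, pH 7.4. Peroxidation induced with toxin solution (0.5 mM H2O2, 0.488 mM FeCl3, 0.14 mM ascorbic acid, 2:1:1). Compounds given in 10% DMSO final, with a 10% DMSO blank. BHT, TCA and TBA added, then 60 °C incubation, ice cooling and butanol extraction. A530 read; nmol MDA equivalents/mg tissue from a TMP curve.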

For experiment [2], the system named is Brain. The experiment can be described thus: Antioxidant activity against toxin solution-induced lipid peroxidation in Sprague-Dawley rat brain homogenates assessed as free MDA levels per mg of tissue at 0.01 by TBARS assay. The experiment is classed as functional, tissue-based. In outline: as §1
Experiment [3] deals with Brain. The experiment can be described thus: Antioxidant activity against toxin solution-induced lipid peroxidation in Sprague-Dawley rat brain homogenates assessed as free MDA levels per mg of tissue at 0.001 by TBARS assay. The experiment is classed as functional, tissue-based.
In experiment [4] the test system is Brain. The experiment can be described thus: Antioxidant activity against toxin solution-induced lipid peroxidation in Sprague-Dawley rat brain homogenates assessed as free MDA levels per mg of tissue at 0.1 by TBARS assay. The class given is functional, tissue-based. A digest of the protocol: as §1
Experiment [5] in a line: Antioxidant activity assessed as AAPH-induced peroxyl radical scavenging activity at 1 mM by ORAC assay. The class given is functional.
Experiment [6] in a line: Antioxidant activity assessed as trolox equivalents ratio of ferric ion reducing activity using fe3+-TPTZ at 0.01 mM by FRAP assay. The experiment is classed as functional. In outline:
(§2)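 Compound in 10% DMSO (final) was mixed with FRAP reagent (300 mM acetate buffer pH 3.6, 10 mM TPTZ in 40 mM HCl, 20 mM FeCl3, 10:1:1). Reading at 37 °C, 595 nm, after a 3 min lag, then every 6 min to 33 min. Value at 33 min expressed as percent of the 0.1 mM Trolox standard. DMSO/reagent blank subtracted. Triplicates.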

Experiment [7] can be described thus: Antioxidant activity assessed as trolox equivalents ratio of AAPH-induced peroxyl radical scavenging activity at 0.001 mM by ORAC assay. The class given is functional. In outline:
(§3)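 Peroxyl scavenging in 75 mM potassium phosphate, pH 7.4. Compound in 10% DMSO (final) was mixed with 112 nM fluorescein, and 36 mM AAPH (final) was added. Fluorescence (ex 485/em 530 nm) was read every 5 min for 3 h. AUC was converted to Trolox equivalents against a Trolox curve (0–20 µM, duplicates). DMSO blank was subtracted. Mean of triplicates.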

Experiment [8] in a line: Antioxidant activity assessed as trolox equivalents ratio of ferric ion reducing activity using fe3+-TPTZ at 0.001 mM by FRAP assay. The experiment is classed as functional. In outline:
as §2

The nature of experiment [9]: Antioxidant activity assessed as trolox equivalents ratio of ferric ion reducing activity using fe3+-TPTZ at 0.1 mM by FRAP assay. The experiment is classed as functional. A digest of the protocol: as §2
A short description of experiment [10]: Antioxidant activity assessed as ferric ion reducing activity using fe3+-TPTZ at 1 mM by FRAP assay. The experiment is classed as functional.
A short description of experiment [11]: Antioxidant activity assessed as trolox equivalents ratio of AAPH-induced peroxyl radical scavenging activity at 0.01 mM by ORAC assay. The experiment is classed as functional. A digest of the protocol: as §3
The nature of experiment [12]: Antioxidant activity assessed as trolox equivalents ratio of AAPH-induced peroxyl radical scavenging activity at 0.1 mM by ORAC assay. The experiment is classed as functional. In outline:
as §3

Regarding `Oc1ccnc2ccccc12`, the Activity came out at 0.77 nmol in experiment [1], 0.93 nmol in experiment [2] and 0.92 nmol in experiment [4]. The result in experiment [3], in experiment [5] and in experiment [10] was inactive. Moreover, the Ratio in experiment [6] came to 1.69; in experiment [7], 1.5; in [8], 2.82; in experiment [9], 0.23.
`O=c1cc(-c2ccccc2)oc2ccccc12`: the Activity was determined as 0.83 nmol in [1], 0.78 nmol in experiment [2] and 0.87 nmol in experiment [4]. Moreover, the result in [3], in experiment [9] and in experiment [12] was inactive. Besides, the Ratio turned out to be 2.4 in experiment [5]; 3.73 in [6]; 1.51 in experiment [11]; 0.2 in experiment [8]; 2.72 in [10].
As for `Oc1ccc2c(O)cc(-c3ccccc3)nc2c1`, the results for the Activity in experiment [1], in experiment [2] and in [4] were 0.72 nmol, 0.69 nmol and 0.71 nmol, respectively. The outcome in experiment [3], in [5] and in experiment [10] was inactive. The Ratio in experiment [6] is -1.26; in experiment [7] it was 15.3; in experiment [11] it was 26.4; in experiment [8] it was -3.48; in experiment [9], 1.41; in experiment [12], 57.5.
On to `Oc1cccc2cccnc12`, for which the results for the Activity in experiment [1], in experiment [2] and in experiment [4] were 0.07 nmol, 0.93 nmol and 0.83 nmol, respectively. In addition, the result in experiment [3], in [5] and in [10] was inactive. The Ratio in [6] was determined as 3.68; in experiment [7], 10.2; in experiment [11], 30.5; in experiment [8] it was 2.65; in experiment [9] it was 15.4; in experiment [12] it was 55.4.
Take `Oc1cc(-c2ccccc2)nc2c(O)cccc12`: the values for the Activity in experiment [1], in experiment [2] and in experiment [4] were 0.27 nmol, 0.58 nmol and 0.49 nmol, respectively. Also, the outcome in [3], in [5] and in [10] was inactive. The Ratio in experiment [6] stood at 25.5; in experiment [7], 9.18; in [11] it was 26.1; in experiment [8], 3.56; in experiment [9] it was 97.7; in experiment [12] it was 65.4.
Consider `Oc1cc(-c2ccccc2)nc2ccccc12`, for which the Activity in experiment [1] stood at 0.87 nmol; in [2] it was 0.91 nmol; in experiment [4], 0.87 nmol. For the same compound, the result in [3], in experiment [5] and in [10] was inactive. For the same compound, the Ratio in [6] was 1.06; in [8] it was 0.53; in experiment [9], 4.79; in experiment [12] it was 1.91.
Regarding `O=c1cc(-c2ccccc2)oc2cc(O)ccc12`, the Activity was 0.91 nmol in experiment [1], 0.42 nmol in experiment [2] and 0.48 nmol in experiment [4]. Moreover, the outcome in experiment [3], in experiment [5] and in experiment [10] was inactive. For the same compound, the Ratio in [6] is 2.52; in experiment [8], 2.04; in experiment [9], 15.1.
Turning to `O=c1cc(-c2ccccc2)oc2ccc(O)cc12`, the Activity in experiment [1] is 0.63 nmol; in [2], 0.82 nmol; in [4], 0.79 nmol. The outcome in experiment [3], in [5] and in experiment [10] was inactive. In addition, the Ratio in experiment [6] was 2.47; in [7], 21.4; in experiment [11], 37.1; in [8], 1.84; in experiment [12], 59.
For `c1ccc2ncccc2c1`, the Activity in experiment [1] was 0.73 nmol; in [2], 0.8 nmol; in experiment [4], 0.77 nmol. The result in experiment [3], in experiment [5] and in [10] was inactive. For the same compound, the Ratio in experiment [6] is 2.42; in experiment [7] it was 1.4; in experiment [8], 1.97; in experiment [9] it was 0.98.
With `Oc1ccc2nc(-c3ccccc3)cc(O)c2c1`, the Activity is 0.05 nmol in experiment [1], 0.48 nmol in experiment [2] and 0.31 nmol in experiment [4]. Moreover, the outcome in experiment [3], in [5] and in experiment [10] was inactive. The Ratio in experiment [6] was found to be 9.53; in experiment [7], 12.3; in [11], 29; in experiment [8] it was 2.14; in [9] it was 58.9; in [12], 58.3.
